The source made the active and inactive calls. The calls are words filed in the database; no cut-off is given here.
Legend:
Vero = experiment: Cytotoxicity against African green monkey Vero cells after 72 hrs by MTT assay; format: cell-based; details: Chlorocebus sabaeus
[1] = Cytotoxicity against human SH-SY5Y cells after 72 hrs by MTT assay; format: functional, cell-based
Method in brief: (§1)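 Cells were grown in RPMI-1640 or DMEM with 10% NBS or FBS and 100 U/mL penicillin, at 37 °C under 5% CO₂. After 72 h with a range of compound concentrations, MTT was added for a further 4 h at 37 °C. Formazan was dissolved in DMSO and absorbance read at 570 and 630 nm. Assays ran in triplicate across three independent experiments, and IC₅₀ was calculated for 50% loss of viability.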

HCT-116 = experiment: Cytotoxicity against human HCT116 cells after 72 hrs by MTT assay; format: functional, cell-based; details: HCT-116, 72 h; method in brief: as §1
A549 = experiment: Cytotoxicity against human A549 cells after 72 hrs by MTT assay; format: functional, cell-based; details: A549, 72 h
Method in brief: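 After 72 h with a range of compound concentrations, MTT was added for a further 4 h at 37 °C. Formazan was dissolved in DMSO and absorbance read at 570 and 630 nm. Assays ran in triplicate across three independent experiments, and IC₅₀ was calculated for 50% loss of viability.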

MCF7 = experiment: Cytotoxicity against human MCF7 cells after 72 hrs by MTT assay; format: functional, cell-based; details: MCF7, 72 h; method in brief: as §1
HepG2 [2] = experiment: Cytotoxicity against human HepG2 cells after 72 hrs by MTT assay; format: functional, cell-based; details: HepG2, 72 h; method in brief: as §1
[3] = target: T1, Nuclear factor erythroid 2-related factor 2 (Homo sapiens) (UniProt Q16236); experiment: Activation of NRF2 in human HepG2 cells after 6 hrs by spectrophotometric analysis; format: cell-based
T1 sequence (whole entry): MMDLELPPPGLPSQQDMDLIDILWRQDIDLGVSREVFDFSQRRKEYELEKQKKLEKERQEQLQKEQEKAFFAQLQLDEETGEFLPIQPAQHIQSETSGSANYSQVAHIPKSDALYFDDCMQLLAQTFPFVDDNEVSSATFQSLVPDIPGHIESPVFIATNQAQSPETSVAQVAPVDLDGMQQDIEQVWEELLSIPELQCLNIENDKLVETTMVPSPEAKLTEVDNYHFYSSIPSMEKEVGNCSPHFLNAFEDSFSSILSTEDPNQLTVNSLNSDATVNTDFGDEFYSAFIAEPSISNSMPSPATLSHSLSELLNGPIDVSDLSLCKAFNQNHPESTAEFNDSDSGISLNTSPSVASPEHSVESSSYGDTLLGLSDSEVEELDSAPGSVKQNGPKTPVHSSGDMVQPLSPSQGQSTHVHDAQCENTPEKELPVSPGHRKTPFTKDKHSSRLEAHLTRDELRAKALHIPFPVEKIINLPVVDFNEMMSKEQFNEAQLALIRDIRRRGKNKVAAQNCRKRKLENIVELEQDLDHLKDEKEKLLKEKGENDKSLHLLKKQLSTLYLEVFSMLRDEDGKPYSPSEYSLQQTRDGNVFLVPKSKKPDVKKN
Method in brief: (§2)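 HepG2 cells treated 2, 4 and 8 h at 20 µM, or 6 h at 5, 10 and 20 µM. Nuclear extracts were prepared by hypotonic lysis and detergent, then 14,000 g spin at 4 °C. Nrf2 DNA-binding was measured by TransAM ELISA: nuclear extract incubated 1 h at room temperature in wells, anti-Nrf2 (1:1000) 1 h, HRP secondary (1:1000), developing solution 2-15 min, stop solution.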

[4] = target: T1, Nuclear factor erythroid 2-related factor 2 (Homo sapiens); experiment: Activation of NRF2 in human HepG2 cells at 20 uM by spectrophotometric analysis; format: cell-based; details: TDE = time-dependent effect; method in brief: as §2
HepG2 [5] = experiment: Induction of apoptosis in human HepG2 cells assessed as late apoptotic cells at 20 uM after 48 hrs by Annexin-V-FITC/propidium iodide staining-based flow cytometric analysis (reference value: 0.29%); format: functional
HepG2 [6] = experiment: Induction of apoptosis in human HepG2 cells assessed as late apoptotic cells at 10 uM after 48 hrs by Annexin-V-FITC/propidium iodide staining-based flow cytometric analysis (reference value: 0.29%); format: functional
HepG2 [7] = experiment: Induction of apoptosis in human HepG2 cells assessed as late apoptotic cells at 5 uM after 48 hrs by Annexin-V-FITC/propidium iodide staining-based flow cytometric analysis (reference value: 0.29%); format: functional
HepG2 [8] = experiment: Induction of apoptosis in human HepG2 cells assessed as early apoptotic cells at 20 uM after 48 hrs by Annexin-V-FITC/propidium iodide staining-based flow cytometric analysis (reference value: 0.14%); format: functional
HepG2 [9] = experiment: Induction of apoptosis in human HepG2 cells assessed as early apoptotic cells at 10 uM after 48 hrs by Annexin-V-FITC/propidium iodide staining-based flow cytometric analysis (reference value: 0.14%); format: functional
HepG2 [10] = experiment: Induction of apoptosis in human HepG2 cells assessed as early apoptotic cells at 5 uM after 48 hrs by Annexin-V-FITC/propidium iodide staining-based flow cytometric analysis (reference value: 0.14%); format: functional
HepG2 [11] = experiment: Cell cycle arrest in human HepG2 cells assessed as accumulation at S phase at 20 uM after 48 hrs by DAPI staining-based flow cytometric analysis relative to control; format: functional
Method in brief: (§3)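 HepG2 cells cultured at 37 °C, 5% CO2, exposed 48 h to 5, 10 or 20 µM. Cells harvested, washed twice in PBS, and DNA content of 10,000 events read by flow cytometry. Phase proportions compared with vehicle control; significance at p<0.05 and p<0.01.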

HepG2 [12] = experiment: Cell cycle arrest in human HepG2 cells assessed as accumulation at G2/M phase at 5 to 20 uM after 48 hrs by DAPI staining-based flow cytometric analysis; format: functional; method in brief: as §3
HepG2 [13] = experiment: Cell cycle arrest in human HepG2 cells assessed as decrease in accumulation at G0/G1 phase after 48 hrs by DAPI staining-based flow cytometric analysis; format: functional
Method in brief: (§4)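 HepG2 cells were exposed for 48 h to 5, 10 or 20 of each agent, alongside a vehicle control. About […] cells were harvested and washed twice in PBS. DNA content was read by flow cytometry on 10,000 events, giving the percentage of cells in each phase relative to control.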

HepG2 [14] = experiment: Cell cycle arrest in human HepG2 cells assessed as accumulation at S phase after 48 hrs by DAPI staining-based flow cytometric analysis; format: functional; method in brief: as §4

Structure (SMILES) | IC50 (Vero) [µM] | IC50 [1] [µM] | IC50 (HCT-116) [µM] | IC50 (A549) [µM] | IC50 (MCF7) [µM] | IC50 (HepG2 [2]) [µM] | Activity [3] | Activity [4] | Activity (HepG2 [5]) [%] | Activity (HepG2 [6]) [%] | Activity (HepG2 [7]) [%] | Activity (HepG2 [8]) [%] | Activity (HepG2 [9]) [%] | Activity (HepG2 [10]) [%] | Activity (HepG2 [11]) [%] | Activity (HepG2 [12]) | Activity (HepG2 [13]) | Activity (HepG2 [14])
COc1ccc(C[S+]([O-])CCCCN=C=S)cc1 (stereo unspecified) | 3.71 | 2.79 | 5.46 | 32.5 | 8.89 | 4.62 | – | – | – | – | – | – | – | – | – | – | – | –
[O-][S+](CCCN=C=S)Cc1ccccc1 (stereo unspecified) | 10.1 | 8.89 | 15.6 | 11.8 | 7.92 | 9.84 | – | – | – | – | – | – | – | – | – | – | – | –
[O-][S+](CCCCCCN=C=S)Cc1ccccc1 (stereo unspecified) | 4.33 | 7.63 | 11.6 | 14.7 | 5.49 | 6.17 | – | – | – | – | – | – | – | – | – | – | – | –
CC(C)C[S+]([O-])CCCCN=C=S (stereo unspecified) | 4.98 | 5.7 | 2.06 | 9.09 | 3.66 | 2.16 | – | – | – | – | – | – | – | – | – | – | – | –
CCCC[S+]([O-])CCCCN=C=S (stereo unspecified) | 5.15 | 6.47 | 2.81 | 9.56 | 5.84 | 5.93 | – | – | – | – | – | – | – | – | – | – | – | –
CC(C)[S+]([O-])CCCCCN=C=S (stereo unspecified) | 10.3 | 8.62 | 3.42 | 7.75 | 6.78 | 3.69 | – | – | – | – | – | – | – | – | – | – | – | –
O=S(=O)(CCCCN=C=S)Cc1ccccc1 | 7.17 | 4.78 | 6.28 | 8.89 | 7.55 | 8.49 | – | – | – | – | – | – | – | – | – | – | – | –
C[S+]([O-])CCCCN=C=S (stereo unspecified) [SULFORAPHANE] | 13.7 | 13.3 | 11.6 | 22 | 17.7 | 14.1 | Dose-dependent effect | tde | 4.19 | 1.22 | 0.73 | 0.9 | 0.44 | 0.15 | 5.9 | Active | Dose-dependent effect | Dose-dependent effect
[O-][S+](CCCCN=C=S)Cc1cccs1 (stereo unspecified) | 6.22 | 5.31 | 3.21 | 8.41 | 4.14 | 3.82 | – | – | – | – | – | – | – | – | – | – | – | –
[O-][S+](CCCCN=C=S)c1ccccc1 (stereo unspecified) | 4.33 | 8.75 | 4.53 | 23.8 | 7.05 | 6.34 | – | – | – | – | – | – | – | – | – | – | – | –
[O-][S+](CCCCCN=C=S)Cc1ccccc1 (stereo unspecified) | 5.85 | 7.01 | 5.19 | 6.21 | 3.83 | 3.91 | – | – | – | – | – | – | – | – | – | – | – | –
CC[S+]([O-])CCCCN=C=S (stereo unspecified) | 7.9 | 9.81 | 3.85 | 10.2 | 8.26 | 5.35 | – | – | – | – | – | – | – | – | – | – | – | –
[O-][S+](CCCCN=C=S)CCc1ccccc1 (stereo unspecified) | 6.82 | 5.6 | 8.02 | 10.2 | 9.33 | 6.97 | – | – | – | – | – | – | – | – | – | – | – | –
[O-][S+](CCCCN=C=S)Cc1ccccn1 (stereo unspecified) | 7.65 | 7.83 | 3.72 | 8.33 | 6.89 | 5.35 | – | – | – | – | – | – | – | – | – | – | – | –
CCC[S+]([O-])CCCCN=C=S (stereo unspecified) | 5.64 | 7.66 | 3.95 | 10.7 | 5.96 | 3.91 | – | – | – | – | – | – | – | – | – | – | – | –
O=c1[nH]cc(F)c(=O)[nH]1 [FLUOROURACIL] | 9.71 | 0.97 | 3.24 | – | 10.1 | – | – | – | – | – | – | – | – | – | – | – | – | –
[O-][S+](CCCCN=C=S)Cc1ccccc1 (stereo unspecified) | 4.85 | 5.21 | 3.66 | 7.41 | 3.3 | 2.85 | Dose-dependent effect | tde | 25.33 | 10.91 | 1.78 | 0.24 | 0.72 | 0.39 | 9.11 | Active | Dose-dependent effect | Dose-dependent effect
[O-][S+](CCCCN=C=S)C1CCCC1 (stereo unspecified) | 4.6 | 7.14 | 3.14 | 10.1 | 4.45 | 3.64 | – | – | – | – | – | – | – | – | – | – | – | –
[O-][S+](CCCCN=C=S)Cc1ccco1 (stereo unspecified) | 5.25 | 7.79 | 3.47 | 5.64 | 5.68 | 3.86 | – | – | – | – | – | – | – | – | – | – | – | –
S=C=NCCCCSCc1ccccc1 | 24.9 | 20.7 | 41.5 | 51.3 | 38.3 | 12.6 | – | – | – | – | – | – | – | – | – | – | – | –
CC(C)[S+]([O-])CCCCCCN=C=S (stereo unspecified) | 7.31 | 7.82 | 9.46 | 12 | 9.76 | 7.82 | – | – | – | – | – | – | – | – | – | – | – | –
O=[N+]([O-])c1ccc(C[S+]([O-])CCCCN=C=S)cc1 (stereo unspecified) | 3.36 | 7.23 | 2.83 | 14.3 | 7.77 | 3.18 | – | – | – | – | – | – | – | – | – | – | – | –
CC(C)[S+]([O-])CCCN=C=S (stereo unspecified) | 8.25 | 18.1 | 15.9 | 16.7 | 7.93 | 7.14 | – | – | – | – | – | – | – | – | – | – | – | –
CC(C)[S+]([O-])CCCCN=C=S (stereo unspecified) | 10.4 | 9.42 | 3.74 | 10.4 | 8.82 | 2.05 | – | – | – | – | – | – | – | – | – | – | – | –
